This note sets out measurements from ChEMBL document CHEMBL3259660, “Haloemodin as novel antibacterial agent inhibiting DNA gyrase and bacterial topoisomerase I” (J Med Chem, 2014).

The nature of data set [1]: Binding affinity to supercoiled pHOT-1 DNA assessed as unwinding of DNA helix by measuring shift of negative to positive supercoiled pHOT-1 at 10 to 150 uM treated 15 mins prior to human topoisomerase 1 addition for 30 mins by agarose gel electrophoresis.
Data set [2] concerns Escherichia coli. Put plainly: Antibacterial activity against Escherichia coli ATCC 25922 assessed as growth inhibition by agar dilution assay. It is filed as functional. An outline of the steps: (§1)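 Agar dilution MIC per CLSI (aerobic and anaerobic methods); compounds dissolved in DMSO, reference antibiotics in sterile water. MIC taken as lowest concentration with no visible growth; determined at least twice on separate days, higher value reported. Clinical isolate ranges summarized as MIC50/MIC90.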
(In agar dilution the substance is mixed into plates at graded concentrations.)

The nature of data set [3]: Binding affinity to supercoiled pHOT-1 DNA assessed as unwinding of DNA helix by measuring distribution of topoisomers at 10 to 150 uM treated 15 mins prior to Escherichia coli topoisomerase 1 addition for 30 mins by agarose gel electrophoresis.
The subject of the next data set is Enterococcus faecalis. Put plainly: Antibacterial activity against vancomycin-sensitive Enterococcus faecalis assessed as growth inhibition by agar dilution assay. It is filed as functional.
In data set [4] the test system is Bacteroides fragilis. Description: Antibacterial activity against Bacteroides fragilis ATCC 25285 assessed as growth inhibition by agar dilution assay. It is filed as functional. An outline of the steps: as §1
For data set [5], the system named is Escherichia coli. Put plainly: Antibacterial activity against Escherichia coli assessed as growth inhibition by agar dilution assay. The format is functional, organism-based. In short, it runs like this: as §1
Data set [6] has as its system Bacteroides fragilis. Description: Antibacterial activity against Bacteroides fragilis assessed as growth inhibition by agar dilution assay. The format is functional. In short, it runs like this: as §1
In a further data set the test system is Staphylococcus aureus. Description: Antibacterial activity against methicillin-resistant Staphylococcus aureus assessed as growth inhibition by agar dilution assay. It is filed as functional. An outline of the steps: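 CLSI agar dilution MIC against aerobic and anaerobic strains. Test compounds were dissolved in DMSO and reference antibiotics in sterile water. MIC was taken as the lowest concentration showing no bacterial growth. Each MIC was determined at least twice on separate days, and the higher value was reported. E. coli PQ 37 was cultured in LA medium.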

Data set [7] can be described thus: In vivo acute toxicity in iv dosed Kunming mouse. It is filed as organism-based. An outline of the steps:
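Male and female adult Kunming mice (18−22 g) received a single intravenous injection at various doses (n = 10 per group, 200 μL per mouse). Compound was given in polyethylene glycol−water (1:1, v/v), and controls received vehicle alone. Mortality was recorded for 7 days. LD50 was estimated by probit analysis.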

In brackets after ≈: the same amount, converted by molar mass. Activity calls are given as the source filed them. The rule behind the calls is not given here.

For orientation: MIC means the lowest concentration found to suppress growth. As usually defined, the LD50 is the dose expected to kill half of the subjects tested. A lower LD50 goes with a more toxic substance. Regarding `Cc1cc(O)c2c(c1)C(=O)c1c(I)c(O)c(I)c(O)c1C2=O`, the outcome in data set [1] and in [3] was inactive. In addition, the MIC in the data set with Escherichia coli [2] is > 256 µg/mL; in the data set with Enterococcus faecalis, 8 µg/mL (≈ 15.3 µM); in the data set with Bacteroides fragilis [4], 256 µg/mL (≈ 490 µM); in the data set with Bacteroides fragilis [6], 64 µg/mL (≈ 123 µM); in the data set on Staphylococcus aureus, 4 µg/mL (≈ 7.66 µM). In addition, the “growth inhibition (GI)” value with Escherichia coli [5] was “inactive”. The same molecule gave an LD50 in data set [7] of 110 mg/kg.
